SMILES strings stand for the structures.

The term IC50 denotes the concentration needed to halve the response being measured. Read a low IC50 as higher potency. By inhibition is commonly meant the drop in the measured response relative to a control, in per cent.

Assay [1] deals with A-375. Put plainly: Cytotoxicity activity against human A375 cells after 24 hrs by NRU assay. The format is functional, cell-based. The note with it: A-375, 24 h. An outline of the steps:
(§1)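 Neutral red uptake assay. A375 cells were seeded at 12×10³ and B16 at 10×10³ cells/well, then incubated 24 h at 37 °C in humidified 5% CO₂. Cells were exposed to compound dilutions in RPMI for 24 or 48 h. Dye was extracted with ethanol/acetic acid/water (50:1:49) and A540 read. IC50 was taken graphically from concentration-effect curves.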

Assay [2] deals with B16. Description: Cytotoxicity activity against mouse B16 cells at 50 uM after 48 hrs by NRU assay. In kind it is functional. The following applies: B16, 48 h. In a few lines: as §1
In assay [3] the test system is B16. Put plainly: Cytotoxicity activity against mouse B16 cells after 48 hrs by NRU assay. In kind it is functional, cell-based. The note with it: B16, 48 h. In a few lines: as §1
The subject of assay [4] is B16. Put plainly: Cytotoxicity activity against mouse B16 cells after 24 hrs by NRU assay. The format is functional, cell-based. The following applies: B16, 24 h. An outline of the steps: as §1
The subject of assay [5] is A-375. Description: Cytotoxicity activity against human A375 cells after 48 hrs by NRU assay. The format is functional, cell-based. The following applies: A-375, 48 h. An outline of the steps: as §1
Assay [6] concerns B16. Description: Cytotoxicity activity against mouse B16 cells at 50 uM after 24 hrs by NRU assay. In kind it is functional. The following applies: B16, 24 h. An outline of the steps:
as §1

Assay [7] relates to A-375. Description: Cytotoxicity activity against human A375 cells at 50 uM after 48 hrs by NRU assay. In kind it is functional. The following applies: A-375, 48 h. An outline of the steps:
as §1

Assay [8] has as its system A-375. Description: Cytotoxicity activity against human A375 cells at 50 uM after 24 hrs by NRU assay. In kind it is functional. The following applies: A-375, 24 h. An outline of the steps: as §1

As for `N[C@@H](CCC(=O)NNc1cccc(O)c1)C(=O)O`, the IC50 is above 50 µM in the assay on A-375 [1], 12 µM in the assay with B16 [3], 12 µM in the assay with B16 [4] and above 50 µM with A-375 [5]. In addition, the inhibition at 50 µM in the assay on B16 [2] was 100%; in the assay with B16 [6], 100%; with A-375 [7] it was 14%; with A-375 [8] it was 8%.
Take `O=C(CC[C@H](NC(=O)OCc1ccccc1)C(=O)OCc1ccccc1)NNc1ccccc1OCc1ccccc1`: the concentration for half-maximal inhibition (IC50) in the assay on A-375 [1] was 29 µM; in the assay on B16 [3], 15 µM; in the assay on B16 [4] it was 21 µM; in the assay with A-375 [5] it was 30 µM. Moreover, the inhibition at 50 µM came to 100% with B16 [2], 96% in the assay on B16 [6], 69% in the assay with A-375 [7] and 77% with A-375 [8].
`O=C(CC[C@H](NC(=O)OCc1ccccc1)C(=O)OCc1ccccc1)NNc1cccc(OCc2ccccc2)c1`: the half-maximal inhibitory concentration (IC50) in the assay with A-375 [1] came to 28 µM; in the assay on B16 [3], 14.5 µM; in the assay with B16 [4], 8 µM; with A-375 [5] it was 29 µM. Besides, the inhibition at 50 µM stood at 100% in the assay on B16 [2], 100% in the assay on B16 [6], 73% in the assay with A-375 [7] and 80% in the assay with A-375 [8].
Take `O=C(CC[C@H](NC(=O)OCc1ccccc1)C(=O)OCc1ccccc1)NNc1ccc(OCc2ccccc2)cc1`: the IC50 in the assay on A-375 [1] was above 50 µM; with B16 [3], 0.6 µM; with B16 [4] it was 5 µM; with A-375 [5], above 50 µM. The inhibition at 50 µM with B16 [2] is 100%; with B16 [6] it was 100%; with A-375 [7] it was 19%; with A-375 [8], 4%.
For `COc1cc([C@@H]2c3cc4c(cc3[C@@H](O[C@@H]3O[C@@H]5CO[C@@H](C)O[C@H]5[C@H](O)[C@H]3O)[C@H]3COC(=O)[C@H]23)OCO4)cc(OC)c1O` [ETOPOSIDE], the IC50 came out at 19 µM in the assay on A-375 [1], 0.13 µM in the assay on B16 [3], 9 µM in the assay with B16 [4] and 12 µM in the assay on A-375 [5]. Moreover, the inhibition at 50 µM in the assay with B16 [2], with B16 [6], in the assay with A-375 [7] and in the assay on A-375 [8] was 100% throughout.
With `COC1=C(NC(CO)CO)C[C@@](O)(CO)CC1=O` [MYCOSPORINE SERINOL], the IC50 was above 50 µM with A-375 [1], 27 µM with B16 [3], above 50 µM in the assay on B16 [4] and above 50 µM with A-375 [5]. For the same compound, the inhibition at 50 µM worked out at 85% with B16 [2], 34% in the assay on B16 [6], 20% with A-375 [7] and 11% in the assay on A-375 [8].
With `N[C@@H](CCC(=O)NNc1ccc(O)cc1)C(=O)O` [XANTHODERMINE], the half-maximal inhibitory concentration (IC50) is above 50 µM in the assay on A-375 [1], 0.7 µM in the assay with B16 [3], 1.6 µM in the assay on B16 [4] and above 50 µM in the assay with A-375 [5]. Besides, the inhibition at 50 µM in the assay with B16 [2] was 100%; in the assay with B16 [6], 100%; in the assay with A-375 [7] it was 31%; in the assay with A-375 [8], 12%.
